Measured values published in ChEMBL document CHEMBL2169742, “Design, synthesis, and biological evaluation of novel transrepression-selective liver X receptor (LXR) ligands with 5,11-dihydro-5-methyl-11-methylene-6H-dibenz[b,e]azepin-6-one skeleton” (J Med Chem, 2012).
Active and inactive are the calls of the source. The rule behind the calls is not given here.

Experiments:
[1] = biological target: T1, Oxysterols receptor LXR-beta (Homo sapiens, UniProt P55055); assay: Transactivational agonist activity at human LXRbeta transfected in HEK293 cells expressing CMX-Gal4N assessed as luciferase activity after 16 hrs by reporter gene assay; type: cell-based
T1 sequence (P55055 whole entry): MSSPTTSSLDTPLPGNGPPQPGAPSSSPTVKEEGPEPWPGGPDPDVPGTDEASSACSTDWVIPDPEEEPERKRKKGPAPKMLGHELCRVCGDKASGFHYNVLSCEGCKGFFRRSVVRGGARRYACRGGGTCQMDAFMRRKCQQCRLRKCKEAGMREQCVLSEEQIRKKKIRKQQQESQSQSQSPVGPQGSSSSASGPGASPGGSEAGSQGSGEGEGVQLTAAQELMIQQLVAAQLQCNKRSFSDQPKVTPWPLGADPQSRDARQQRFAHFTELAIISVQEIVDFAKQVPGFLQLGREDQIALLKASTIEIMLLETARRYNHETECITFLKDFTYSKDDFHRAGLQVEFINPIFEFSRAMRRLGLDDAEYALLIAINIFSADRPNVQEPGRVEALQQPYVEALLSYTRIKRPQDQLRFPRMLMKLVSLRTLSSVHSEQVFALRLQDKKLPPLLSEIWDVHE
How it was run: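 Gal4-hLXRα or Gal4-hLXRβ chimera (15 ng) cotransfected with tk-MH100×4-luc reporter (50 ng) and CMX-β-gal (10 ng) into HEK293 cells by calcium phosphate. Luciferase was normalized to β-gal, in triplicate.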

[2] = Transrepressional activity at LXR in C57BL/6J mouse peritoneal macrophages assessed as inhibition of LPS-induced IL-6 mRNA expression at 10 uM incubated for 6 hr prior to LPS-challenge measured after 18 hrs by RT-PCR analysis
How it was run: (§1)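 Thioglycollate-elicited peritoneal macrophages (wild-type C57BL/6J or LXRα-null, 8–10 weeks) were plated at 4 × 10⁶/well and pretreated with compound 6 h before LPS 100 ng/mL. Cells were harvested after 18 h. il-6 and il-1β mRNA were measured by real-time quantitative PCR, normalized to GAPDH.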

[3] = biological target: T1, Oxysterols receptor LXR-beta; assay: Transactivational agonist activity at human LXRbeta transfected in HEK293 cells expressing CMX-Gal4N assessed as luciferase activity after 16 hrs by reporter gene assay relative to N-(4-(1,1,1,3,3,3-hexafluoro-2-hydroxypropan-2-yl)phenyl)-N-methylbenzamide; type: cell-based; conditions: read-out: Efficacy
[4] = test system: Peritoneal macrophage cell; assay: Inhibition of LPS-induced IL-6 production in LXRalpha,LXRbeta-deficient C57BL/6J mouse peritoneal macrophages at 10 uM incubated for 6 hrs prior to LPS-challenge measured after 18 hrs by ELISA; type: functional, cell-based
How it was run: (§2)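 Thioglycollate-elicited peritoneal macrophages came from 8–10-week LXRα/β-null mice on C57BL/6J background, harvested 4 days post-injection. They were adhered, rested 24 h and plated at 2 × 10⁵/well, then pretreated with compound 6 h before LPS 10 ng/mL. Supernatant mIL-6 was measured by ELISA after 18 h; means ± SE of ≥3 independent measurements, ANOVA.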

Liver X receptor = biological target: T2, Liver X receptor (Homo sapiens, UniProt Q13133+P55055); assay: Transrepressional activity at LXR in human TPA-activated THP1 cells assessed as inhibition of LPS-induced IL6 production incubated for 6 hrs prior to LPS-challenge measured after 18 hrs by ELISA; type: cell-based; conditions: thp-1
T2 sequence (Q13133 whole entry): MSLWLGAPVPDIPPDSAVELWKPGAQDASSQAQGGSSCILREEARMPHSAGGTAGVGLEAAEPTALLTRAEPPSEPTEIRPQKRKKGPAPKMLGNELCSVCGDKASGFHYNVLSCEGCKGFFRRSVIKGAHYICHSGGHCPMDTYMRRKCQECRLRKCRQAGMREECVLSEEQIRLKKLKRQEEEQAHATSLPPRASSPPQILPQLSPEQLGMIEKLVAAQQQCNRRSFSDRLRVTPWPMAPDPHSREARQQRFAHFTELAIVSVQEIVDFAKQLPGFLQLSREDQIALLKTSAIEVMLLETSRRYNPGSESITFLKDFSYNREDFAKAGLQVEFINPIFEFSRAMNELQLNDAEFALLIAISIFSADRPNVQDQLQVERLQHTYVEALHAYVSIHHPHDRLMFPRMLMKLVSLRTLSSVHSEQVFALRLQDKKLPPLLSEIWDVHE
T2 sequence (P55055 whole entry): T1 sequence (P55055 whole entry)

[5] = test system: Peritoneal macrophage cell; assay: Inhibition of LPS-induced IL-1beta mRNA expression in LXRalpha-deficient C57BL/6J mouse peritoneal macrophages at 10 uM incubated for 6 hrs prior to LPS-challenge measured after 18 hrs by RT-PCR analysis; type: functional, cell-based; how it was run: as §1
[6] = biological target: T3, Oxysterols receptor LXR-alpha (Homo sapiens, UniProt Q13133); assay: Transactivational agonist activity at human LXRalpha transfected in HEK293 cells expressing CMX-Gal4N assessed as luciferase activity after 16 hrs by reporter gene assay relative to N-(4-(1,1,1,3,3,3-hexafluoro-2-hydroxypropan-2-yl)phenyl)-N-methylbenzamide; type: cell-based; conditions: read-out: Efficacy
T3 sequence (Q13133 whole entry): T2 sequence (Q13133 whole entry)

[7] = biological target: T3, Oxysterols receptor LXR-alpha; assay: Transactivational agonist activity at human LXRalpha transfected in HEK293 cells expressing CMX-Gal4N assessed as luciferase activity after 16 hrs by reporter gene assay; type: cell-based
[8] = Transrepressional activity at LXR in C57BL/6J mouse peritoneal macrophages assessed as inhibition of LPS-induced IL-1beta mRNA expression at 10 uM incubated for 6 hr prior to LPS-challenge measured after 18 hrs by RT-PCR analysis; how it was run: as §1
[9] = test system: Peritoneal macrophage cell; assay: Inhibition of LPS-induced IL-6 mRNA expression in LXRalpha-deficient C57BL/6J mouse peritoneal macrophages at 10 uM incubated for 6 hrs prior to LPS-challenge measured after 18 hrs by RT-PCR analysis; type: functional, cell-based; how it was run: as §1
[10] = Induction of LPS-induced IL-6 production in LXRalpha,LXRbeta-deficient C57BL/6J mouse peritoneal macrophages at 10 uM incubated for 6 hrs prior to LPS-induction measured after 18 hrs by ELISA; type: cell-based; conditions: peritoneal macrophage cell; how it was run: as §2
[11] = Induction of LPS-induced IL-6 production in LXRalpha,LXRbeta-deficient C57BL/6J mouse peritoneal macrophages at 3 uM incubated for 6 hrs prior to LPS-induction measured after 18 hrs by ELISA; type: cell-based; conditions: peritoneal macrophage cell; how it was run: as §2

Row | Structure (SMILES) | EC50 [1] | inhibition [2] | Emax [3] | inhibition [4] | IC50 (Liver X receptor) | inhibition [5] | Emax [6] | EC50 [7] | inhibition [8] | inhibition [9] | Activity [10] | Activity [11]
1 | C=C1c2ccccc2C(=O)N(C)c2ccc(C(O)(C(F)(F)F)C(F)(F)F)cc21 | 770 nM | Active | 73% | inactive | 5800 nM | inactive | 45% | 1700 nM | Active | inactive | Toxic | –
2 | O=S(=O)(c1ccccc1)N(CC(F)(F)F)c1ccc(C(O)(C(F)(F)F)C(F)(F)F)cc1 [T091317] | – | – | 118% | – | – | – | 124% | – | – | – | – | Toxic
